LEDGF integ inh: blocks HIV-1 LEDGF/p75-dependent DNA integration; TR-FRET IN-LEDGF/p75 DNA integration, Eu/Cy5; inhibition, % at 3.7 µM; 370,000 tested, 0.64% active; AID 743269;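 active = inhibition above the screen-wide mean plus 3 SD, cut at about 13% in these data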;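 note: signal is the Cy5 over europium emission ratio at 671 and 618 nm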
PRMT1 FP inh: blocks human protein arginine methyltransferase 1; Q99873; recombinant PRMT1, activity-based probe fluorescence polarization; inhibition, % at 2.79 µM; 370,000 tested, 1.3% active;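 active = inhibition above about 21% made by adding two undisclosed values, limit read from the data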
rCAG binder: molecules binding r(CAG) RNA repeats; r(CAG) RNA repeat, TO-PRO-1 dye displacement fluorescence; inhibition, % at 3 µM; 370,000 tested, 1.3% active; AID 651821;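 active = inhibition above the plate cutoff, the mean of all test compounds on that plate plus 3 SD, cut at about 35% in these data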;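 note: higher means more dye released from RNA so lower well fluorescence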
DAGLB inhibitor: blocks human DAGLB lipase activity; HEK293T DAGLB membrane lysate, EnzChek fluorogenic substrate; inhibition, % at 5.17 µM; 340,000 tested, 0.059% active; AID 504411; in the data active = inhibition above about 34%
Target sequence (Q8NCG7 whole entry, looked up): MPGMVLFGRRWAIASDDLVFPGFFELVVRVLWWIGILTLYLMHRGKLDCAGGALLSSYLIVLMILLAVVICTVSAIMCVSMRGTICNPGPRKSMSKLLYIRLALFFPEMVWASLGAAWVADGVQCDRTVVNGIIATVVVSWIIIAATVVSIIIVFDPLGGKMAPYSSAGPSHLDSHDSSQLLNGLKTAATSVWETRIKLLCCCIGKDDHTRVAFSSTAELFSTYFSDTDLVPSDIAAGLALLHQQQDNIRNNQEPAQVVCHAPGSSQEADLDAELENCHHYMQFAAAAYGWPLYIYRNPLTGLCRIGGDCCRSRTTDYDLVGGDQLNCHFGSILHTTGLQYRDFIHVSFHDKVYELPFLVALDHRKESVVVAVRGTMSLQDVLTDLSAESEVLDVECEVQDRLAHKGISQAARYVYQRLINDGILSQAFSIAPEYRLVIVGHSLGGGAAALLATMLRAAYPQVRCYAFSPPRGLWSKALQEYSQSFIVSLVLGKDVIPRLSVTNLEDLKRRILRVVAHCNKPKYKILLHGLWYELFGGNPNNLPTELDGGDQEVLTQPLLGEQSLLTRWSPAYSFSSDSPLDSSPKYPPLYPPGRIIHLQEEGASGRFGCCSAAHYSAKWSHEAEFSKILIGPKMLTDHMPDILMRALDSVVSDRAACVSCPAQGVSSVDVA
ABHD4 inh: inhibits mouse alpha/beta hydrolase domain 4; purified mABHD4, FP-Rh probe fluorescence polarization; Q8VD66; inhibition, % at 8.92 µM; 370,000 tested, 0.54% active;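 active = inhibition exceeding the mean over every tested compound plus 3 SD, cut at about 30% in these data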
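Assay system: mouse ABHD4 enzyme, wild type / Also added: fluorescent activity-based probe FP-Rh / Doses: single nominal dose of 8.92 µM, 0.89% DMSO final / Timing: 45 min compound pre-incubation plus 60 min probe step, 25 °C / Signal: FP readout, ex 525 nm / em 598 nm / Control set: S159A mutant/DMSO as 100%, compound-well median as 0%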
HTRA1 inh: inhibitors of human serine peptidase HTRA1. Q92743. inhibition, % at 5.96 µM. AID 504803. 340,000 tested, 0.5% active. recombinant HTRA1, FP-rhodamine activity-based probe, fluorescence polarization; in the data active = inhibition above about 36%
DAGLB inh conf: DAGLB (human) inhibition, confirmation screen. shares compounds with DAGLB inhibitor. HEK293T DAGLB membrane lysate, EnzChek fluorogenic substrate. inhibition, % at 5.17 µM. 190 tested, 73% active. AID 504445;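 active = mean inhibition over triplicate wells above a set limit taken from the primary lipase screen, cut at about 34% in these data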
HTRA1 inh conf: HTRA1 (human) inhibition, confirmation; shares compounds with HTRA1 inh; recombinant HTRA1, FP-rhodamine activity-based probe, fluorescence polarization; inhibition, % at 5.96 µM; 1,600 tested, 66% active; AID 540248;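 active = mean inhibition over three repeats above a set limit taken from the earlier primary screen, cut at about 37% in these data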;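 note: inhibitors block probe binding so polarization drops and inhibition rises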
rCAG bind conf: r(CAG) RNA repeat binding, confirmation; shares compounds with rCAG binder; inhibition, % at 3 µM; 4,300 tested, 70% active; AID 652065; TO-PRO-1 dye displacement fluorescence;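 active = inhibition above a per-plate cutoff, the mean inhibition of sample wells plus 3 SD, cut at about 35% in these data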;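 note: loss of TO-PRO-1 fluorescence as compound displaces dye from 1x1 AA loop RNA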
DNA CAG counter: counter-screen for rCAG RNA binders: DNA CAG dye complex inhibitors. inhibition, % at 3 µM. 4,300 tested, 94% active. d(CAG) DNA oligo TO-PRO-1 dye displacement, fluorescence. shares compounds with rCAG binder;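 active = inhibition above its plate's cutoff, the mean test-well inhibition plus 3 SD, cut at about 4.8% in these data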;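 note: hits displace the dye from DNA and so lower well fluorescence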
dCAG dye DR: counter-screen for rCAG binders: inhibitors of DNA CAG TO-PRO-1 complex. 250 tested, 20% active. DNA CAG/GTC duplex TO-PRO-1 dye displacement fluorescence. IC50, µM. AID 686960. shares compounds with rCAG binder; in the data active = IC50 below about 10 µM
PRMT1 inh conf: PRMT1 (human) inhibition, FP confirmation; shares compounds with PRMT1 FP inh; recombinant His-PRMT1, activity-based probe fluorescence polarization; inhibition, % at 2.79 µM; 3,300 tested, 42% active; AID 687036;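 active = mean inhibition across replicates above the hit cutoff derived for the earlier primary screen, cut at about 22% in these data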
mABHD4 conf: ABHD4 (mouse) inhibition, FP confirmation. inhibition, % at 8.92 µM. purified mABHD4, FP-Rh probe fluorescence polarization. 1,800 tested, 55% active. shares compounds with ABHD4 inh;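 active = mean inhibition across replicates above the hit cutoff set in the primary screen, cut at about 30% in these data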
Hits are given with their value; - = inactive; . = not tested or not shown. The list is not random: actives were taken first. Their share in the collection is about 3.2%.

SMILES | LEDGF integ inh | PRMT1 FP inh | rCAG binder | DAGLB inhibitor | ABHD4 inh | HTRA1 inh | DAGLB inh conf | HTRA1 inh conf | rCAG bind conf | DNA CAG counter | mABHD4 conf | others
C=CCn1c(SCCN2C(=O)c3ccccc3C2=O)nc2scc(-c3ccc(F)cc3)c2c1=O | - | - | - | - | - | - | . | . | . | . | .
O=S(=O)(Cc1ccc(Cl)cc1)Nc1ccc2c(c1)OCO2 | - | - | - | - | - | - | . | . | . | . | .
COC(=O)c1cc2c(c3c4ccccc4n(S(=O)(=O)c4cccc(C)c4)c13)C(=O)N(Cc1ccccc1OC)C2 | - | - | - | . | - | . | . | . | . | . | .
CCCCOc1ccc(C(=O)N2CCCC2)cc1 | - | - | - | - | - | - | . | . | . | . | .
Cn1c(CNc2ccc(Cl)cc2)nc2ccccc21 | - | - | - | - | - | - | . | . | . | . | .
CC(=O)C1=C(O)C(=O)N(c2cc(C(C)(C)C)on2)C1c1ccc(Br)cc1 (stereo unspecified) | - | - | 47 | 46 | - | - | 42 | . | 46 | 13 | . | dCAG dye DR=-
Oc1c(Br)cc(Br)cc1/C=N/NC(=S)N[C@H]1CC2C=CC1C2 (stereo partly specified) | - | - | 74 | 35 | 38 | 57 | - | 63 | 66 | 29 | 43 | dCAG dye DR=-
COc1cccc(CNC(=O)CN2C(=O)CSc3ccc(S(=O)(=O)N4CCOCC4)cc32)c1 | - | - | - | - | - | - | . | . | . | . | .
COc1ccc(NC(=S)NNc2ccc(S(=O)(=O)Nc3ccccc3C(=O)O)cc2[N+](=O)[O-])cc1 | - | - | 97 | 43 | 74 | 74 | 48 | 73 | 88 | 61 | 96
O=C(CCN1C(=O)[C@@H]2Cc3ccccc3CN2C1=O)Nc1cccc(F)c1 | - | - | - | - | - | - | . | . | . | . | .
Nc1ccc2ccccc2c1N=Nc1ccccc1 | - | - | - | 36 | 39 | 59 | 43 | 53 | . | . | 39
O=C1NC(=Nc2ccccc2Cl)S/C1=C\c1cccc([N+](=O)[O-])c1O | - | - | 89 | 36 | 53 | 55 | - | 58 | 70 | 33 | 60 | dCAG dye DR=-
CCCCC(=O)NC(c1ccc(Cl)cc1Cl)c1ccc2cccnc2c1O (stereo unspecified) | - | - | - | - | - | 48 | . | 76 | . | . | .
CC(C)CC(C(=O)O)N1C(=O)C2C3CC(C2C1=O)C1C(c2ccccc2)c2sc(=O)[nH]c2SC31 (stereo unspecified) | - | - | - | - | - | - | . | . | . | . | .
